test system: Influenza A virus; assay: Antiviral activity against Influenza A virus H1N1 infected in dog MDCK cells after 48 hrs by CPE inhibition assay; assay type: functional, organism-based
Procedure, shortened: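 CPE-inhibition format against influenza A (H1N1), with ribavirin run in parallel as the positive control; activity is expressed as IC50.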

Row | Compound | IC50 [µM]
1 | O=C1NC(=O)[C@@H](Cc2c[nH]c3ccccc23)n2c1nc1ccccc1c2=O | 100
2 | CC(C)[C@@H]1NC(=O)[C@@H](C[C@]2(O)C(=O)Nc3ccccc32)n2c1nc1ccccc1c2=O [EPI-CLADOQUINAZOLINE] | 100
3 | O=C1N[C@@H](O)c2nc3ccccc3c(=O)n2[C@@H]1Cc1c[nH]c2ccccc12 | 100
4 | CC(=O)O[C@H](c1nc2ccccc2c(=O)n1[C@@H]1C[C@]2(OC1=O)c1ccccc1N1C(=O)C(C)(C)N[C@H]12)C(C)C [DEOXYTRYPTOQUIVALINE] | 85
5 | NC(=O)c1ncn([C@@H]2O[C@H](CO)[C@@H](O)[C@H]2O)n1 [RIBAVIRIN] | 87
6 | CC(C)=C1NC(=O)[C@@H](C[C@]2(O)c3ccccc3N3C(=O)C(C)(C)N[C@H]32)n2c1nc1ccccc1c2=O | 100
7 | CC(C)[C@H]1NC(=O)[C@@H](C[C@]2(O)C(=O)Nc3ccccc32)n2c1nc1ccccc1c2=O [CLADOQUINAZOLINE] | 100
8 | O=C1N[C@@H]2c3nc4ccccc4c(=O)n3[C@H]1CC21c2ccccc2N2C(=O)[C@@H]3CCCN3[C@H]21 (stereo not given in full) | 82
9 | CC(=O)O[C@H](c1nc2ccccc2c(=O)n1[C@@H]1C[C@]2(OC1=O)c1ccccc1N1C(=O)C(C)(C)N(O)[C@H]12)C(C)C [TRYPTOQUIVALINE] | 89
10 | CC(C)=C1NC(=O)[C@@H](C[C@]2(O)c3ccccc3N3C(=O)[C@H](C)N[C@H]32)n2c1nc1ccccc1c2=O | 82
11 | O=C1N[C@H]2c3[nH]c4ccccc4c3C[C@@H]1n1c2nc2ccccc2c1=O | > 200
12 | CC(=O)O[C@H](c1nc2ccccc2c(=O)n1[C@@H]1C[C@]2(OC1=O)c1ccccc1N1C(=O)[C@H](C)N[C@H]12)C(C)C [DEOXYNORTRYPTOQUIVALINE] | 87
13 | CC(=O)O[C@@H](c1nc2ccccc2c(=O)n1[C@@H]1C[C@]2(OC1=O)c1ccccc1N1C(=O)C(C)(C)N(O)[C@H]12)C(C)C | 100
14 | O=C1NC(=O)[C@H](Cc2c[nH]c3ccccc23)n2c1nc1ccccc1c2=O | 85
15 | O=C1NCc2nc3ccccc3c(=O)n2[C@@H]1Cc1c[nH]c2ccccc12 | 100
